Source: publication PMC7416570 (ACS chemical biology, 2020)
“Also recorded” adds a separate entry of the source. Where no end group is shown, it is not given here.

Experiments:
hPD-L1 [1] = molecular target: T1, hPD-L1 (Homo sapiens, UniProt Q9NZQ7); experiment: Radiolabeled binding assay on immobilized hPD-L1; settings: for effect of mutation on hPD-L1 binding (alanine scanning): [35S]-labeled SPAM variants, binding normalized to [35S]-SPAM, n=3
mPD-L1 = mPD-L1 (Mus musculus, UniProt Q9EP73); experiment: Radiolabeled binding assay on immobilized mPD-L1; settings: radioactive binding assay
Chain of mPD-L1 (Q9EP73 19-239 limits assumed): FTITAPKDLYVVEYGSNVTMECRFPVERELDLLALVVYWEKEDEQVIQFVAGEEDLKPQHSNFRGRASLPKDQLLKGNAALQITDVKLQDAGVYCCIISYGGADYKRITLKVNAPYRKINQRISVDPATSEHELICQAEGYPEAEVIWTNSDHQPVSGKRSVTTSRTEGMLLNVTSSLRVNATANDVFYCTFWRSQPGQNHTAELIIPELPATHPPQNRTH
Outline: (§1)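 Peptide mRNA was translated in rabbit reticulocyte lysate with [35S]-methionine (2 μCi per 10 pmol template, 30 °C, 1 h). The resulting fusions were purified on oligo-dT agarose and tested for pull-down by the immobilized target protein, read as bead-retained radioactivity.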

hPD-L2* = molecular target: T2, hPD-L2* (Homo sapiens, UniProt Q9BQ51); experiment: Radiolabeled binding assay on immobilized hPD-L2*; settings: radioactive binding assay
T2 sequence (Q9BQ51 20-220): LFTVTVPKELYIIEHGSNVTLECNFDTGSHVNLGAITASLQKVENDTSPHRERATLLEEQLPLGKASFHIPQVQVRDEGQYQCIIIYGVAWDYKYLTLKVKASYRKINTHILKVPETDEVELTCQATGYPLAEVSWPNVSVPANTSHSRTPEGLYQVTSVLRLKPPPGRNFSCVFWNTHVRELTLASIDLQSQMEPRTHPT
Outline: as §1

hPD-L1 [2] = molecular target: T1, hPD-L1; experiment: Radiolabeled binding assay on immobilized hPD-L1*; settings: radioactive binding assay
Outline: as §1

[3] = Serum stability of [35S]-SPAM read out by binding to hPD-L1; format: in vitro ADME; settings: [35S]-labeled SPAM, 25% human serum, 37 °C, up to eight hours
hPD-L1/mPD-1 interaction = hPD-L1/mPD-1 interaction (Homo sapiens, UniProt Q9NZQ7); experiment: ELISA/IP assay of the hPD-L1/mPD-1 interaction; format: biochemical; settings: 10 μM SPAM, hPD-L1 and mPD-1 100 nM
[4] = molecular target: hPD-L1 expressed on CHO-hPD-L1 cells (Homo sapiens, UniProt Q9NZQ7); experiment: Antibody competition by flow cytometry, CHO-hPD-L1; format: cell-based; settings: pre-treatment 0–20 μM
hPD-L1 [5] = molecular target: T1, hPD-L1; settings: read-out: previously reported KD values PD-1/hPD-L1; cited from earlier work

Molecule	effect of mutation on hPD-L1 binding (alanine scanning) (hPD-L1 [1])	other results
C#CC[C@H](NC(=O)CNC(=O)[C@H](CO)NC(=O)[C@H](C)NC(=O)[C@H](Cc1ccc(O)cc1)NC(=O)[C@H](Cc1c[nH]cn1)NC(=O)[C@H](CC(C)C)NC(=O)[C@@H](NC(=O)[C@H](Cc1c[nH]c2ccccc12)NC(=O)[C@H](Cc1ccccc1)NC(=O)[C@H](CCCCN)NC(=O)[C@H](CC(N)=O)NC(=O)[C@H](CC(C)C)NC(=O)[C@@H](NC(=O)[C@H](Cc1c[nH]cn1)NC(=O)[C@H](CC(=O)O)NC(=O)[C@H](CC(C)C)NC(=O)[C@H](Cc1ccccc1)NC(=O)[C@@H](NC(=O)[C@@H]1CCCN1C(=O)[C@@H](N)CCSC)[C@@H](C)CC)[C@@H](C)CC)[C@@H](C)CC)C(N)=O (stereo in doubt) [SPAM]		[35S]-labeled SPAM binding to immobilized hPD-L1 (hPD-L1 [1]; 75 pmol hPD-L1 on streptavidin agarose, 4 °C, 1 h): efficiently pulled-down; [35S]-labeled SPAM binding to mPD-L1 (mPD-L1): no significant binding; also recorded: not pulled-down; also recorded: essentially no binding; [35S]-labeled SPAM binding to hPD-L2* (hPD-L2*): no significant binding; also recorded: essentially no binding; [35S]-labeled SPAM binding to hPD-L1* (hPD-L1 [2]): captured; loss of binding to hPD-L1 after incubation in human serum [3]: ~ 25%; disruption of PD-1 binding to hPD-L1 at 10 μM (hPD-L1/mPD-1 interaction): almost completely disrupted; blocking of Fluorescein-16373 binding to CHO-hPD-L1 ([4]; 50 nM FAM-16373, flow cytometry): blocking; blocking of Fluorescein-16377 binding to CHO-hPD-L1 ([4]; 50 nM FAM-16377, flow cytometry): blocking
A18: SPAM variant with glycine substituted for alanine at position 18 (MPIFLDHILNKFWILHYGGSGSSG; also: [35S]-labeled methionine, peptide-RNA fusion)	completely abolished	
D6A: SPAM variant with alanine substituted at position 6 (MPIFLAHILNKFWILHYAGSGSSG; also: [35S]-labeled methionine, peptide-RNA fusion)	completely abolished	
F4A: SPAM variant with alanine substituted at position 4 (MPIALDHILNKFWILHYAGSGSSG; also: [35S]-labeled methionine, peptide-RNA fusion)	little or no significant influence	
F12A: SPAM variant with alanine substituted at position 12 (MPIFLDHILNKAWILHYAGSGSSG; also: [35S]-labeled methionine, peptide-RNA fusion)	completely abolished	
H7A: SPAM variant with alanine substituted at position 7 (MPIFLDAILNKFWILHYAGSGSSG; also: [35S]-labeled methionine, peptide-RNA fusion)	completely abolished	
H16A: SPAM variant with alanine substituted at position 16 (MPIFLDHILNKFWILAYAGSGSSG; also: [35S]-labeled methionine, peptide-RNA fusion)	completely abolished	
I3A: SPAM variant with alanine substituted at position 3 (MPAFLDHILNKFWILHYAGSGSSG; also: [35S]-labeled methionine, peptide-RNA fusion)	little or no significant influence	
I8A: SPAM variant with alanine substituted at position 8 (MPIFLDHALNKFWILHYAGSGSSG; also: [35S]-labeled methionine, peptide-RNA fusion)	little or no significant influence	
I14A: SPAM variant with alanine substituted at position 14 (MPIFLDHILNKFWALHYAGSGSSG; also: [35S]-labeled methionine, peptide-RNA fusion)	completely abolished	
K11A: SPAM variant with alanine substituted at position 11 (MPIFLDHILNAFWILHYAGSGSSG; also: [35S]-labeled methionine, peptide-RNA fusion)	completely abolished	
L5A: SPAM variant with alanine substituted at position 5 (MPIFADHILNKFWILHYAGSGSSG; also: [35S]-labeled methionine, peptide-RNA fusion)	little or no significant influence	
L9A: SPAM variant with alanine substituted at position 9 (MPIFLDHIANKFWILHYAGSGSSG; also: [35S]-labeled methionine, peptide-RNA fusion)	little or no significant influence	
L15A: SPAM variant with alanine substituted at position 15 (MPIFLDHILNKFWIAHYAGSGSSG; also: [35S]-labeled methionine, peptide-RNA fusion)	completely abolished	
MRIFAVFIFMTYWHLLNA [hPD-L1 signal peptide, reference compound]		binding of hPD-L1 signal peptide-mRNA fusion to hPD-L1 beads (hPD-L1 [1]; streptavidin agarose beads loaded with 1.1 μM hPD-L1 (1,100 pmol)): some binding
N10A: SPAM variant with alanine substituted at position 10 (MPIFLDHILAKFWILHYAGSGSSG; also: [35S]-labeled methionine, peptide-RNA fusion)	completely abolished	
P2A: SPAM variant with alanine substituted at position 2 (MAIFLDHILNKFWILHYAGSGSSG; also: [35S]-labeled methionine, peptide-RNA fusion)	decreased levels of hPD-L1 binding	
W13A: SPAM variant with alanine substituted at position 13 (MPIFLDHILNKFAILHYAGSGSSG; also: [35S]-labeled methionine, peptide-RNA fusion)	completely abolished	
mPD-1: extracellular domain of murine PD-1 (L25 to S157, C83S) with HA tag and His tag (protein, left off: HA tag (…), C-terminal, kept | His tag, C-terminal, state not stated) MALEVPNGPWRSLTFYPAWLTVSEGANATFTCSLSNWSEDLMLNWNRLSPSNQTEKQAAFSNGLSQPVQDARFQIIQLPNRHDFHMNILDTRRNDSGIYLCGAISLHPKAKIEESPGAELVVTERILETSTRYPS		Kd (hPD-L1 [5]): 4 to 8 µM
